From paper PMC7105043 (Journal of the Chinese Medical Association, 2017)
In brackets after ≈: the same amount, converted by molar mass.

Key:
A549 cells = test: XTT cytotoxicity assay; format: cell-based, human; conditions: XTT, 3 days; method says A549 cells, Table 1 says MDCK cells
Outline: (§1)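 Test compound serially diluted in complete MEM (10% heat-inactivated FBS) and added to A549 cells seeded at 1 × 10^4 cells/well and pre-incubated 24 h. Cells exposed 3 days at 35 °C, 5% CO2, then XTT reagent for 4 h. Absorbance read at 450 nm, reference 620 nm. Viability relative to untreated control (100%). Triplicate wells, at least three independent runs.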

[1] = tested on: pandemic influenza A (H1N1) virus (A/California/07/2009); test: microbe, parasite or virus in culture; format: cell-based
[2] = tested on: pandemic influenza A (H1N1) virus; format: cell-based
[3] = tested on: pandemic influenza A (H1N1) virus; format: cell-based; remark: listed apart in the source
[4] = tested on: pandemic influenza A (H1N1) virus; format: cell-based; remark: listed apart in the source
XTT cytotoxicity assay = format: cell-based, human; conditions: dog, MDCK cells
Outline: as §1

[5] = tested on: H1N1 A/Puerto Rico/8/34-NS116-GFP; conditions: ref 25 (Theisen et al); cited from earlier work
[6] = ref 25 (Theisen et al); cited from earlier work

Row | SMILES | protective effect against virus infection (cell viability) [2] | inhibition of viral RNA synthesis (qRT-PCR) [3] | green fluorescence (viral glycoprotein foci) [4] | CC50 at 3 days (XTT cytotoxicity assay) [µg/mL] | other results
1 | O.Oc1cc(O)c2c(c1)O[C@H](c1ccc(O)c(O)c1)[C@@H](O)C2 [catechin] | protective effects | significant inhibition | decreased in a dose-dependent manner |  | XTT cytoxicity (CC50) (A549 cells): >100 µg/mL; Plaque inhibition (EC50) [1]: 18.4 ± 0.7 µg/mL; reduction of viral production (plaque assay) ([1]; 25 μg/mL): approximately 50%; EC50 (XTT viability of infected cells, Fig. 1) [2]: 10 to 25 µg/mL
2 | O=C(O)c1cc(O)c(O)c(O)c1 [gallic acid] | protective effects | significant inhibition | decreased in a dose-dependent manner | 22.1 ± 0.6 (≈ 130 µM) | reduction of viral production (plaque assay) ([1]; 2.5 μg/mL): approximately 50%; EC50 ([1]; Influenza A virus, H1N1, 72 h, read-out: Plaque inhibition (EC50)): 2.6 ± 0.07 µg/mL (≈ 15.3 µM); EC50 [5]: 50.8 µM; CC50 [6]: 770 µM
3 | O=c1c(O)c(-c2ccc(O)cc2)oc2cc(O)cc(O)c12 [kaempferol] |  |  |  | > 100 | 
4 | O=c1c(O)c(-c2ccc(O)c(O)c2)oc2cc(O)cc(O)c12 [quercetin hydrate] |  |  |  | > 100 | 
5 | C[C@@H]1O[C@@H](OC[C@H]2O[C@@H](Oc3c(-c4ccc(O)c(O)c4)oc4cc(O)cc(O)c4c3=O)[C@H](O)[C@@H](O)[C@@H]2O)[C@H](O)[C@H](O)[C@H]1O [rutintrihydrate, rutin trihydrate] |  |  |  | > 100 | 
